Here are results for 17 compounds from ChEMBL document CHEMBL1145091, “Ring-expanded ("fat") nucleoside and nucleotide analogues exhibit potent in vitro activity against flaviviridae NTPases/helicases, including those of the West Nile virus, hepatitis C virus, and Japanese encephalitis virus” (J Med Chem, 2003).

Structures are written as SMILES. pIC50, pKi: −log10 of the molar value.

In test [1] the test system is Hepatitis C virus. Put plainly: Tested for inhibition against Helicase activity of hepatitis C virus (HCV) in presence of ATP adjusted to 105 uM and 4.7 pM of DNA substrate. Type of test: functional, Hepacivirus hominis. In a few lines: (§1)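 Unwinding of a 32P 5'-end-labelled partial duplex (26-mer released strand on 40-mer template; DNA or RNA as per line, 4.7 pM nucleotide base), using purified NTPase/helicase (2 pmol WNV from infected Vero E6 medium; 0.5 pmol HCV or 4 pmol JEV NS3 domain, or 0.2 pmol Suv3(Δ1–159), E. coli-expressed). ATP was set at each enzyme's ATPase Km: WNV 9.5 μM, HCV 105 μM, JEV 235 μM, Suv3 4.2 μM. The reaction ran in pH 7.5 Tris with 2 mM MgCl2 for 30 min at 30 °C.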

For test [2], the system named is Japanese encephalitis virus. The test can be described thus: Tested for inhibition against Helicase activity of Japanese encephalitis virus (JEV) in presence of ATP adjusted to 235 uM and 4.7 pM of DNA substrate. The class given is functional. In outline:
as §1

Test [3] can be described thus: Tested for inhibition against Helicase activity of human NTPase/Helicase Suv3 (delta1-159) in presence of ATP adjusted to 4.2 uM and 4.7 pM of DNA substrate. Type of test: functional. In a few lines:
as §1

The test system of test [4] is West Nile virus. The test can be described thus: Tested for inhibition against Helicase activity of west nile virus (WNV) in presence of ATP adjusted to 9.5 uM and 4.7 pM of DNA substrate. Type of test: functional. In outline: as §1
For test [5], the system named is Hepatitis C virus. The test can be described thus: Tested for inhibition against Helicase activity of hepatitis C virus (HCV) in presence of ATP adjusted to 105 uM and 4.7 pM of RNA duplex substrate. Type of test: functional, Hepacivirus hominis. In a few lines: as §1
For test [6], the system named is Japanese encephalitis virus. Put plainly: Tested for inhibition against Helicase activity of Japanese encephalitis virus (JEV) in presence of ATP adjusted to 235 uM and 4.7 pM of RNA duplex substrate. Type of test: functional. In a few lines: as §1
Test [7] can be described thus: Tested for inhibition against Helicase activity of human NTPase/Helicase Suv3 (delta1-159) in presence of ATP adjusted to 4.2 uM and 4.7 pM of RNA duplex substrate. The class given is functional. In outline:
as §1

The test system of test [8] is West Nile virus. The test can be described thus: Tested for inhibition against Helicase activity of west nile virus (WNV) in presence of ATP adjusted to 9.5 uM and 4.7 pM of RNA duplex substrate. Type of test: functional. In a few lines:
as §1

Test [9] relates to Hepatitis C virus. The test can be described thus: Tested for activating effect of hepatitis C virus (HCV) in presence of ATP adjusted to 105 uM and 4.7 pM of DNA substrate. Type of test: functional, Hepacivirus hominis. In a few lines: as §1
Test [10] relates to West Nile virus. The test can be described thus: Tested for activating effect of west nile virus (WNV) in presence of ATP adjusted to […] and 4.7 pM of DNA substrate. Type of test: functional.
In test [11] the test system is Hepatitis C virus. Put plainly: Tested for inhibition against 1.05 nM ATPase activity of hepatitis C virus (HCV) in presence of ATP adjusted to 1*10e-5 of Km of enzyme. Type of test: functional, Hepacivirus hominis. In outline: (§2)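 ATPase assay measuring 33Pi released from [γ-33P]ATP. Enzymes were 2 pmol WNV, 0.5 pmol HCV, 4 pmol JEV or 0.2 pmol Suv3(Δ1–159). The reaction ran in pH 7.5 Tris with 2 mM MgCl2 and 0.1 mg/mL BSA for 30 min at 30 °C and was stopped with activated charcoal; supernatant was scintillation-counted.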

The test system of test [12] is Hepatitis C virus. The test can be described thus: Tested for inhibition against 1.05 nM ATPase activity of hepatitis C virus (HCV) in presence of ATP adjusted to 1*10e-4 of Km of enzyme. Type of test: functional, Hepacivirus hominis. In a few lines:
as §2

In test [13] the test system is Japanese encephalitis virus. Put plainly: Tested for inhibition against 2.35 nM ATPase activity of Japanese encephalitis virus (JEV) in presence of ATP adjusted to 1*10e-5 of Km of enzyme. The class given is functional. In a few lines: as §2
In test [14] the test system is Japanese encephalitis virus. The test can be described thus: Tested for inhibition against […] ATPase activity of Japanese encephalitis virus (JEV) in presence of ATP adjusted to 1*10e-4 of Km of enzyme. Type of test: functional. In outline: as §2
Test [15] can be described thus: Tested for inhibition against 42 nM ATPase activity of human NTPase/Helicase Suv3 (delta1-159) in presence of ATP adjusted to 1*10e-5 of Km of enzyme. Type of test: functional. In a few lines: as §2
A short description of test [16]: Tested for inhibition against 42 pM ATPase activity of human NTPase/Helicase Suv3 (delta1-159) in presence of ATP adjusted to 1*10e-4 of Km of enzyme. Type of test: functional. In outline:
as §2

Test [17] has as its system West Nile virus. Put plainly: Tested for inhibition against 95 pM ATPase activity of west nile virus (WNV) in presence of ATP adjusted to 1*10e-5 of Km of enzyme. Type of test: functional. In a few lines: as §2
In test [18] the test system is West Nile virus. Put plainly: Tested for inhibition against 95 pM ATPase activity of west nile virus (WNV) in presence of ATP adjusted to 1*10e-4 of Km of enzyme. Type of test: functional. In a few lines: as §2
A further test concerns Hepatitis B virus. Put plainly: Tested for inhibition against […] in cultured human hepatoblastoma 2.2.15 cells. Type of test: functional, organism-based. Conditions: HepG2 2.2.15.
The subject of a further test is Flavivirus. Put plainly: Tested for inhibition against Flaviviridae NTPase/helicase (NTPase/helicase Non structural protein 3). Type of test: functional. The settings on record: Orthoflavivirus.
Test [19] is described as follows: Antimeasles activity determined. The class given is functional.
Another test concerns Human rhinovirus sp. The test can be described thus: Antirhino activity determined. The class given is functional, organism-based.

Regarding `CO[C@@H]1[C@H](O)[C@@H](CO)O[C@H]1n1cnc2c(=O)[nH][nH]c(=O)c21`, the pIC50 (as a rule, the IC50 on a negative log10 scale, so that one unit is a factor of ten) in the test on Hepatitis C virus [1] is 3.35; in test [2] it was below 3.30; in test [3], below 3.30; in the test on West Nile virus [4] it was 4.52.
Turning to `NC1=NC(=O)C2C(N=CN2COCCO)C(=O)N1` (centres undefined), the pIC50 (in the test with Hepatitis C virus [1]; in test [2]; in the test with West Nile virus [4]) was below 3.30 in each case.
Consider `NC1=NC(=O)C2C(N=CN2COCCOCc2ccccc2)C(=O)N1` (centres undefined), for which the pIC50 was 4.96 in the test with Hepatitis C virus [1]; 5.26 with Hepatitis C virus [5]; 3.82 in [2]; below 3.30 in [6]; 5.30 in [3]; 5.22 in [7]. The negative-log IC50 (pIC50) in the test with West Nile virus [4] is 5.24; in the test with West Nile virus [8], 5.48.
Turning to `O=C1NC2C(N=CN2Cc2ccccc2)C(=O)N(Cc2ccccc2)N1` (centres undefined), the pIC50 (in the test on Hepatitis C virus [1]; with Hepatitis C virus [5]; in [2]; in test [6]; in [3]; in test [7]) was below 3.30 in each case. Moreover, the figures for the pIC50 in the test with West Nile virus [4] and in the test on West Nile virus [8] were 5.46 and below 3.30, respectively.
With `NC1=NC(=O)C2C(N=CN2[C@H]2O[C@H](CO)[C@@H](O)[C@H]2O)C(=O)N1` (some centres undefined), the figures for the ED200 in the test on Hepatitis C virus [9] and in the test on West Nile virus [10] were 150 µM and 60 µM, respectively. Also, the pIC50 in the test with Hepatitis C virus [5] is 4.92; in test [2], below 3.30; in [6], 5.35; in test [3], below 3.30; in test [7], 5.46; in the test with West Nile virus [8] it was 3.66.
Turning to `Nc1nc(=O)c2c(ncn2[C@@H]2C[C@H](O)[C@@H](CO)O2)c(=O)[nH]1`, the pIC50 with Hepatitis C virus [1] was 5.15; in the test on Hepatitis C virus [5] it was below 3.30; in test [2], 4.89; in test [6], 5.70; in [3] it was 4.55; in [7], 3.82. Also, the pIC50 in the test on West Nile virus [4] is 4.60; in the test on West Nile virus [8], 5.24.
With `CO[C@@H]1[C@H](O)[C@@H](CO)O[C@H]1n1cnc2c(=O)[nH]c(N)nc(=O)c21`, in the test on Hepatitis C virus [9], the ED200 was determined as 350 µM. The pIC50 (in test [2]; in test [3]; in the test on West Nile virus [4]) was below 3.30 throughout.
For `NC1=NC(=O)C2N=CNC2C(=O)N1` (centres undefined), the pIC50 in the test on Hepatitis C virus [1] is below 3.30; with Hepatitis C virus [5], 3.70; in [2], below 3.30; in test [6], below 3.30; in test [7], 3.30; in the test on West Nile virus [4], below 3.30. In addition, the pIC50 with West Nile virus [8] was 3.66.
For the compound `O=C1NC2N=CNC2C(=O)N(Cc2ccccc2)N1` (centres undefined), the pIC50 (in the test with Hepatitis C virus [1]; with Hepatitis C virus [5]; in test [2]; in [6]; in [3]; in [7]) was below 3.30 each time. In addition, the figures for the negative logarithm of the IC50 (pIC50) in the test with West Nile virus [4] and in the test on West Nile virus [8] were 5.89 and below 3.30, respectively.
For `NC1=NC(=O)C2C(N=CN2CCOCP(=O)(O)O)C(=O)N1` (centres undefined), the pIC50 in the test with Hepatitis C virus [1] was 3.70; in test [2], below 3.30; in [3], below 3.30; in the test with West Nile virus [4], 3.30.
Take `O=C1NNC(=O)C2C(N=CN2C2O[C@H](COP(=O)(O)OP(=O)(O)OP(=O)(O)O)[C@@H](O)[C@H]2O)N1` (some centres undefined): the pIC50 in the test on Hepatitis C virus [11] was 5.82; in test [13], 4.40; in test [15], 3.90; in the test on West Nile virus [17], 5.40. The pKi (usually the negative decadic logarithm of the Ki, by convention in mol/L) in the test on Hepatitis C virus [12] is 5.77; in test [14], 4.82; in [16], 4.35; with West Nile virus [18] it was 5.54.
`N=C1N=C(N)N=C(N)C2N=CN(C3O[C@@H](COP(=O)(O)OP(=O)(O)OP(=O)(O)O)[C@H](O)[C@@H]3O)C12` (some centres undefined): the pIC50 is 6.26 in the test with Hepatitis C virus [11], 4.92 in test [13], 4.40 in [15] and 6.82 in the test with West Nile virus [17]. The pKi was 6.70 in the test on Hepatitis C virus [12], 5.46 in [14], 4.82 in test [16] and 6.42 with West Nile virus [18].
Regarding `N=C1N=C(N)N=C(N)C2N=CN(C3O[C@@H](CO)[C@H](O)[C@@H]3O)C12` (some centres undefined), the pIC50 (in the test with Hepatitis C virus [1]; in test [2]; in test [3]; with West Nile virus [4]) was below 3.30 throughout.
In the case of `NC1=NC(=O)C2C(N=CN2[C@@H]2O[C@H](CO)C(O)[C@H]2O)C(=O)N1` (single isomer, unassigned), the pIC50 in the test on Hepatitis B virus was 6.89; in the test with Flavivirus it was below 3.30.
Take `NC1=NC(=O)C2C(N=CN2[C@H]2CC(O)[C@@H](CO)O2)C(=O)N1` (single isomer, unassigned): the ED200 in the test with Hepatitis C virus [9] came out at 100 µM. Also, the pIC50 (in test [2]; in test [3]; in the test on West Nile virus [4]) was below 3.30 throughout.
Turning to `NC1=NC(=O)C2C(N=C(c3ccccc3)N2C2O[C@H](CO)C(O)[C@H]2O)C(=O)N1` (single isomer, unassigned), the pIC50 in test [19] is 6.30; with Human rhinovirus sp. it was 5.17.
In the case of `O=C1NNC(=O)C2C(N=CN2C2O[C@H](CO)C(O)[C@H]2O)N1` (single isomer, unassigned), the pIC50 (in the test on Hepatitis C virus [1]; in test [2]; in test [3]; in the test with West Nile virus [4]) was below 3.30 each time.
